The source made the active and inactive calls. The calls are words filed in the database; no cut-off is given here.
Columns and labels:
PC-3 = assay: cells; conditions: Homo sapiens, PC-3, 72 h
HepG2 = assay: cells; conditions: Homo sapiens, HepG2, 72 h
A549 = assay: cells; conditions: Homo sapiens, A549, 72 h
MDA-MB-231 [1] = assay: cells; conditions: Homo sapiens, MDA-MB-231, 72 h
MDA-MB-231 [2] = assay: Induction of mitochondrial membrane potential loss in human MDA-MB-231 cells assessed as increase in depolarised cells measured after 48 hrs by JC-1 stain based flow cytometry assay relative to control; assay type: functional, cell-based; conditions: dose 2.5-5 µM
Procedure, shortened: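 MDA-MB-231 cells were treated at 2.5 and 5 µM and stained with JC-1. Depolarised mitochondria were scored by green monomer signal and healthy mitochondria by red J-aggregates, against control.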

MDA-MB-231 [3] = assay: Induction of apoptosis in human MDA-MB-231 cells assessed as induction of morphological changes by measuring chromatin condensation measured after 48 hrs by Hoechst stain based flourescence assay in relative to control; assay type: functional, cell-based; conditions: dose 2.5-5 µM
Procedure, shortened: (§1)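 MDA-MB-231 cells were treated at 2.5 and 5 µM and stained with Hoechst. Nuclei were examined by fluorescence for chromatin condensation, nuclear shrinkage, and pyknotic or fragmented nuclei against untreated control.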

MDA-MB-231 [4] = assay: Induction of mitochondrial membrane potential loss in human MDA-MB-231 cells assessed as generation of ROS at 2.5 uM measured after 48 hrs by carboxy […] stain based flow cytometry assay relative to control; assay type: functional, cell-based
Procedure, shortened: (§2)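 MDA-MB-231 cells were treated at several doses and stained with carboxy-H2DCFDA. ROS were read as green DCF fluorescence relative to untreated control.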

MDA-MB-231 [5] = assay: Induction of mitochondrial membrane potential loss in human MDA-MB-231 cells assessed as generation of ROS at 5 uM measured after 48 hrs by carboxy […] stain based flow cytometry assay relative to control; assay type: functional, cell-based
Procedure, shortened: as §2

MDA-MB-231 [6] = assay: Induction of apoptosis in human MDA-MB-231 cells assessed as induction of morphological changes by measuring nuclear shrinkage and fragmentation in nucleus measured after 48 hrs by Hoechst stain based flourescence assay in relative to control; assay type: functional, cell-based; conditions: dose 2.5-5 µM
Procedure, shortened: as §1

MDA-MB-231 [7] = assay: Antimigratory activity against human MDA-MB-231 cells assessed as inhibition of cell migration at 2.5 uM measured after 24 hrs by phase contrast microscope based wound healing assay; assay type: functional
Procedure, shortened: (§3)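 Confluent MDA-MB-231 monolayers (DMEM, 10% FBS) were scratched with a sterile pipette tip and then treated. Wound closure was imaged by phase contrast microscopy after 24 h and compared with untreated control.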

HUVEC [8] = assay: Antimigratory activity against human HUVEC cells assessed as inhibition of cell invasion measured by inverted fluorescence microscope based transwell assay; assay type: functional; conditions: dose 2.5-5 µM
Procedure, shortened: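 A Boyden chamber (transwell) invasion assay used HUVECs passing through Matrigel and a membrane barrier. Treatment was 2.5 and 5 µM, with a reference VEGFR-2 inhibitor as standard. Invaded cells on the bottom side were compared with untreated control.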

HUVEC [9] = assay: Antiangiogenic activity against human HUVEC cells assessed as inhibition of tube formation measured after 16 hrs by matrigel based tube formation assay; assay type: functional, cell-based; conditions: dose 2.5-5 µM
Procedure, shortened: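 HUVECs were plated on Matrigel with 2.5 and 5 μM test agent, alongside a reference VEGFR-2 inhibitor. Tube networks were imaged, and quantification covered cell-covered area, tube length, branching points and total loops.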

MDA-MB-231 [10] = assay: Antimigratory activity against human MDA-MB-231 cells assessed as inhibition of cell migration at 5 uM measured after 24 hrs by phase contrast microscope based wound healing assay; assay type: functional
Procedure, shortened: as §3

MDA-MB-231 [11] = assay: Induction of apoptosis in human MDA-MB-231 cells assessed as necrotic cells at 5 uM measured after 48 hrs by Annexin V-FITC/Propidium iodide stain based flow cytometry assay (reference value: 0.3%); assay type: functional
MDA-MB-231 [12] = assay: Induction of apoptosis in human MDA-MB-231 cells assessed as viable cells at 2.5 uM measured after 48 hrs by Annexin V-FITC/Propidium iodide stain based flow cytometry assay (reference value: 95.3%); assay type: functional; conditions: read-out: Activity
MDA-MB-231 [13] = assay: Induction of apoptosis in human MDA-MB-231 cells assessed as early apoptotic cells at 5 uM measured after 48 hrs by Annexin V-FITC/Propidium iodide stain based flow cytometry assay (reference value: 3.2%); assay type: functional
MDA-MB-231 [14] = assay: Induction of apoptosis in human MDA-MB-231 cells assessed as late apoptotic cells at 2.5 uM measured after 48 hrs by Annexin V-FITC/Propidium iodide stain based flow cytometry assay (reference value: 1.2%); assay type: functional
MDA-MB-231 [15] = assay: Induction of apoptosis in human MDA-MB-231 cells assessed as viable cells at 5 uM measured after 48 hrs by Annexin V-FITC/Propidium iodide stain based flow cytometry assay (reference value: 95.3%); assay type: functional; conditions: read-out: Activity
MDA-MB-231 [16] = assay: Induction of apoptosis in human MDA-MB-231 cells assessed as necrotic cells at 2.5 uM measured after 48 hrs by Annexin V-FITC/Propidium iodide stain based flow cytometry assay (reference value: 0.3%); assay type: functional
MDA-MB-231 [17] = assay: Induction of apoptosis in human MDA-MB-231 cells assessed as late apoptotic cells at 5 uM measured after 48 hrs by Annexin V-FITC/Propidium iodide stain based flow cytometry assay (reference value: 1.2%); assay type: functional
MDA-MB-231 [18] = assay: Induction of apoptosis in human MDA-MB-231 cells assessed as early apoptotic cells at 2.5 uM measured after 48 hrs by Annexin V-FITC/Propidium iodide stain based flow cytometry assay (reference value: 3.2%); assay type: functional

Row | Structure (SMILES) | IC50 (PC-3) [µM] | IC50 (HepG2) [µM] | IC50 (A549) [µM] | IC50 (MDA-MB-231 [1]) [µM] | further results
1 | Cc1cc(Cl)ccc1NC(=O)Nc1nc(Sc2c[nH]c3ccccc23)cc(N2CCCC2)n1 | 12.9 | 7.15 | 8.93 | 9.44 | 
2 | O=C(Nc1ccccc1)Nc1nc(Sc2c[nH]c3ccccc23)cc(N2CCN(Cc3ccccc3)CC2)n1 | 42.5 | 8.16 | > 50 | 10.2 | 
3 | Cc1ccc(C)c(NC(=O)Nc2nc(Sc3c[nH]c4ccccc34)cc(N3CCN(Cc4ccccc4)CC3)n2)c1 | 17.3 | 16.4 | > 50 | 19 | 
4 | O=C(Nc1ccccc1)Nc1nc(Nc2ccccc2)cc(Sc2c[nH]c3ccccc23)n1 | 26.4 | 14.4 | > 50 | 35.9 | 
5 | Cc1ccc(C)c(NC(=O)Nc2nc(Sc3c[nH]c4ccccc34)cc(N3CCCCC3)n2)c1 | > 50 | 6.44 | 25.4 |  | Activity (MDA-MB-231 [2]): Active; Activity (MDA-MB-231 [3]): Dose-dependent effect; Activity (MDA-MB-231 [4]): Active; Activity (MDA-MB-231 [5]): Active; Activity (MDA-MB-231 [6]): Dose-dependent effect
6 | O=C(Nc1ccccc1)Nc1nc(Sc2c[nH]c3ccccc23)cc(N2CCCC2)n1 | 14.9 | 11.4 | 21.2 | 7.89 | 
7 | COc1ccc(NC(=O)Nc2nc(Sc3c[nH]c4ccccc34)cc(N3CCOCC3)n2)cc1 | 12.5 | 10.3 | 33.4 | 7.94 | 
8 | Cc1ccc(NC(=O)Nc2nc(Nc3ccccc3)cc(Sc3c[nH]c4ccccc34)n2)cc1 | 18.4 | 14.9 | 23.4 | 13.4 | 
9 | Cc1cc(Cl)ccc1NC(=O)Nc1nc(Sc2c[nH]c3ccccc23)cc(N2CCN(c3ccccn3)CC2)n1 | 19.8 | 7.64 | > 50 | 34.7 | 
10 | COc1ccc(NC(=O)Nc2nc(Nc3cc(OC)cc(OC)c3)cc(Sc3c[nH]c4ccccc34)n2)cc1 | 15.1 | 17.4 | > 50 | 9.46 | 
11 | O=C(Nc1ccccc1)Nc1nc(Sc2c[nH]c3ccccc23)cc(N2CCN(c3ccccn3)CC2)n1 | 21.6 | 8.93 | 30.2 | 19.5 | 
12 | O=C(Nc1ccc(Cl)cc1)Nc1nc(Sc2c[nH]c3ccccc23)cc(N2CCCCC2)n1 | 42.5 | 14.8 | 18.6 | 10.1 | 
13 | CNC(=O)c1cc(Oc2ccc(NC(=O)Nc3ccc(Cl)c(C(F)(F)F)c3)cc2)ccn1 [SORAFENIB] | 9.77 | 5.78 |  | 11.8 | inhibition (MDA-MB-231 [7]): Active; inhibition (HUVEC [8]): Dose-dependent effect; inhibition (HUVEC [9]): Dose-dependent effect; inhibition (MDA-MB-231 [10]): Active
14 | COc1ccc(NC(=O)Nc2nc(Sc3c[nH]c4ccccc34)cc(N3CCN(Cc4ccccc4)CC3)n2)cc1 | 16.7 | 21.4 | 42.3 | 8.92 | 
15 | COc1ccc(NC(=O)Nc2nc(Sc3c[nH]c4ccccc34)cc(N3CCCCC3)n2)cc1 | 17.4 | 17.1 | 13.5 | 7.26 | 
16 | COc1ccc(NC(=O)Nc2nc(Sc3c[nH]c4ccccc34)cc(N3CCCC3)n2)cc1 | 21.5 | 20.3 | 11.8 | 13.1 | 
17 | Cc1cc(Cl)ccc1NC(=O)Nc1nc(NC2CC2)cc(Sc2c[nH]c3ccccc23)n1 | 11.1 | 9.74 | 31.5 | 14.6 | 
18 | O=C(Nc1ccccc1)Nc1nc(NC2CC2)cc(Sc2c[nH]c3ccccc23)n1 | 17.5 | 14.3 | > 50 | 7.86 | 
19 | COc1ccc(NC(=O)Nc2nc(Sc3c[nH]c4ccccc34)cc(N3CCN(c4ccccn4)CC3)n2)cc1 | 33.4 | 11.4 | > 50 | 28.4 | 
20 | Cc1cc(Cl)ccc1NC(=O)Nc1nc(Sc2c[nH]c3ccccc23)cc(N2CCOCC2)n1 | 33.8 | 8.26 | > 50 | 8.65 | 
21 | O=C(Nc1ccccc1)Nc1nc(Sc2c[nH]c3ccccc23)cc(N2CCOCC2)n1 | 14.1 | 7.14 | 26.1 | 12.1 | 
22 | O=C(Nc1ccccc1)Nc1nc(Nc2ccc(Cl)cc2)cc(Sc2c[nH]c3ccccc23)n1 | 32.3 | 12.6 | 48.4 | 10.3 | 
23 | O=C(Nc1ccc(Cl)cc1)Nc1nc(Sc2c[nH]c3ccccc23)cc(N2CCOCC2)n1 | 28.4 | 22.5 | 21.8 | 6.93 | 
24 | Cc1cc(Cl)ccc1NC(=O)Nc1nc(Nc2ccccc2)cc(Sc2c[nH]c3ccccc23)n1 | 41.9 | 8.37 | > 50 | 17.1 | 
25 | O=C(Nc1ccccc1)Nc1nc(Sc2c[nH]c3ccccc23)cc(N2CCCCC2)n1 | 12.1 | 20.9 | 33.1 | 8.13 | 
26 | COc1cc(NC(=O)Nc2nc(Nc3cc(OC)cc(OC)c3)cc(Sc3c[nH]c4ccccc34)n2)cc(OC)c1 | 11.6 | 24.8 | > 50 | > 50 | 
27 | Cc1cc(Cl)ccc1NC(=O)Nc1nc(Sc2c[nH]c3ccccc23)cc(N2CCN(Cc3ccccc3)CC2)n1 | 22.4 | 11.7 | > 50 | 22.1 | 
28 | O=C(Nc1ccc(Cl)cc1)Nc1nc(Sc2c[nH]c3ccccc23)cc(N2CCCC2)n1 | 10.4 | 7.87 | 6.41 |  | Activity (MDA-MB-231 [11]): 0.9%; Activity (MDA-MB-231 [2]): Active; Activity (MDA-MB-231 [3]): Dose-dependent effect; Activity (MDA-MB-231 [4]): Active; viability at 2.5 µM (MDA-MB-231 [12]): 76.2%; inhibition (MDA-MB-231 [7]): Active; Activity (MDA-MB-231 [13]): 36.6%; Activity (MDA-MB-231 [14]): 3.8%; Activity (MDA-MB-231 [5]): Active; Activity (MDA-MB-231 [6]): Dose-dependent effect; inhibition (HUVEC [8]): Dose-dependent effect; viability at 5 µM (MDA-MB-231 [15]): 51.4%; inhibition (HUVEC [9]): Dose-dependent effect; Activity (MDA-MB-231 [16]): 0.5%; Activity (MDA-MB-231 [17]): 11.2%; Activity (MDA-MB-231 [18]): 19.4%; inhibition (MDA-MB-231 [10]): Active

Reference: ChEMBL document CHEMBL4765329, “Exploration of carbamide derived pyrimidine-thioindole conjugates as potential VEGFR-2 inhibitors with anti-angiogenesis effect” (Eur J Med Chem, 2020)
